Assay results as given in ChEMBL document CHEMBL4330182, “Advance of Seriniquinone Analogues as Melanoma Agents” (ACS Med Chem Lett, 2019).
In brackets after ≈: the same amount, converted by molar mass. Activity calls are given as the source filed them. The rule behind the calls is not given here.

How the values were obtained:
[1] = test system: Malme-3M; assay: Cytotoxicity against human MALME-3M cells after 72 hrs by MTT assay; assay type: functional, cell-based
[2] = Drug metabolism in aqueous media assessed as 2-hydroxydinaphtho[2,3-b:2',3'-d]thiophene-5,7,12,13-tetraone formation by NMR analysis
Outline: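 DMSO stocks of the carbamate at 1.0 or 0.5 mg/mL were diluted 20-fold into PBS pH 7.2. Samples were held 24 h at 23 °C, and hydrolytic release of the phenol (purple salt) was monitored.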

[3] = test system: Malme-3M; assay: Induction of DCD mRNA expression in human MALME-3M cells at 30 to 100 nM after 24 hrs by RT-qPCR method; assay type: functional, cell-based
[4] = test system: Calf thymus DNA; assay: Binding affinity to calf thymus DNA at 60 uM by fluorescence spectral analysis; assay type: nucleic-acid assay; settings: Bos taurus
Outline: (§1)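 Fluorescence emission spectra recorded while calf thymus DNA was titrated into the compound solution. […] Binding was judged by attenuation (quench) of emission on DNA addition.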

[5] = Solubility of the compound in pH 7.2 solution; assay type: physicochemical; settings: buffer
Outline: (§2)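 Solubility S was determined in buffer at pH 6.5 for the parent series and regioisomer mixtures, and at pH 7.2 for the phenol/carbamate series.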

[6] = test system: HCT-116; assay: Induction of oxidative stress in human HCT116 cells at 100 uM after 1 hr by CellROX green/NucBlue staining based confocal microscopic method; assay type: cell-based; settings: hct-116, 1 h
Outline: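 HCT-116 cells were stained with CellROX Green for reactive oxygen species and counterstained with NucBlue for nuclei. Imaging was by confocal microscopy, scoring green fluorescent mitochondria as the oxidative-stress read-out.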

[7] = test system: HCT-116; assay: Induction of DCD mRNA expression in human HCT116 cells at 1 to 10 uM after 24 hrs by RT-qPCR method; assay type: functional, cell-based
[8] = test system: SK-MEL-28; assay: Cytotoxicity against human SK-MEL-28 cells after 72 hrs by MTT assay; assay type: functional, cell-based; settings: SK-MEL-28, 72 h
[9] = Stability of the compound at 23 degC for 3 months at solid state; assay type: physicochemical; settings: 2191.5 h
[10] = test system: SK-MEL-28; assay: Induction of DCD mRNA expression in human SK-MEL-28 cells at 30 to 100 nM after 24 hrs by RT-qPCR method; assay type: functional, cell-based
[11] = test system: HCT-116; assay: Cytotoxicity against human HCT116 cells after 72 hrs by MTT assay; assay type: functional, cell-based; settings: HCT-116, 72 h
[12] = Solubility of the compound in pH 6.5 solution; assay type: physicochemical; settings: buffer; outline: as §2
[13] = test system: Calf thymus DNA; assay: Binding affinity to calf thymus DNA at 20 uM by fluorescence spectral analysis; assay type: nucleic-acid assay; settings: Bos taurus; outline: as §1
[14] = Stability of the compound in pH 7.2 PBS buffer at 23 degC for 1 month by NMR analysis; assay type: physicochemical; settings: pH 7.2, 730.5 h
Outline: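 Purity was followed by NMR in PBS pH 7.2 for 1 month at 23 °C, and in cell culture medium at 37 °C for 48 h (limit of testing).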

[15] = Stability of the compound in pH 7.2 PBS buffer at 37 degC for 48 hrs by NMR analysis; assay type: physicochemical; settings: pH 7.2, 48 h

Compound | IC50 [1] | Drug metabolism [2] | Activity [3] | Activity [4] | solubility [5] | Activity [6] | Activity [7] | IC50 [8] | Stability [9] | Activity [10] | IC50 [11] | solubility [12] | Activity [13] | Stability [14] | Stability [15]
CCCCNC(=O)Oc1ccc2c(=O)c3sc4c(=O)c5ccccc5c(=O)c4c3c(=O)c2c1 | 60 nM | Metabolite detected | Active | inactive | 24.6 µM (≈ 11.3 µg/mL) | Non-Toxic | Active | 1800 nM | Stable | Active | 750 nM |  |  |  | 
O=c1c2ccccc2c(=O)c2c1sc1c(=O)c3ccccc3c(=O)c12 | 50 nM |  | Active | inactive |  |  | Active | 360 nM |  | Active | 1290 nM | 0.06 µM (≈ 0.0207 µg/mL) |  |  | 
COc1cccc2c1C(=O)c1c(O)c3c(c(O)c1C2=O)C[C@@](O)(C(=O)CO)C[C@@H]3O[C@H]1C[C@H](N)[C@H](O)[C@H](C)O1 [DOXORUBICIN] | 500 nM |  |  |  |  |  |  | 3000 nM |  |  |  |  | Active |  | 
COc1ccc2c(=O)c3sc4c(=O)c5ccccc5c(=O)c4c3c(=O)c2c1 | 60 nM |  |  |  | 8.2 µM (≈ 3.07 µg/mL) |  |  | 7000 nM | Stable |  | 8160 nM |  |  | Stable | Stable
O=c1c2ccccc2c(=O)c2c1sc1c(=O)c3ncccc3c(=O)c12 | 100 nM |  |  |  |  |  |  | 2150 nM |  |  | 540 nM | 0.5 µM (≈ 0.173 µg/mL) |  |  | 
O=c1c2ccccc2c(=O)c2c1[nH]c1c(=O)c3ccccc3c(=O)c12 | 2030 nM |  |  |  |  |  |  | 4300 nM |  |  | 4240 nM | 0.4 µM (≈ 0.131 µg/mL) |  |  | 
O=c1c2ccccc2c(=O)c2c1oc1c(=O)c3ccccc3c(=O)c12 | 1110 nM |  |  |  |  |  |  | 3470 nM |  |  | 4080 nM | 0.09 µM (≈ 0.0295 µg/mL) |  |  | 
O=c1c2ccccc2c(=O)c2c1sc1c(=O)c3ccc(O)cc3c(=O)c12 | 220 nM |  | Active |  | 0.4 µM (≈ 0.144 µg/mL) |  | Active | 330 nM | Stable | Active | 1450 nM |  |  | Stable | Stable
